This note sets out measurements from ChEMBL document CHEMBL5649170, “Sustained microglial depletion with CSF1R inhibitor impairs parenchymal plaque development in an Alzheimer's disease model” (Nat Commun, 2019).

The source made the active and inactive calls. The calls are words filed in the database; no cut-off is given here.

The target in data set [1] is Casein kinase II subunit alpha' (Homo sapiens, UniProt P19784). In words: Inhibition of CSNK2A2 (unknown origin).
The target in data set [2] is Death-associated protein kinase 1 (Homo sapiens, UniProt P53355). Put plainly: Inhibition of DAPK1 (unknown origin).
Data set [3] has as its target Phosphorylase b kinase gamma catalytic chain, skeletal muscle/heart isoform (Homo sapiens, UniProt Q16816). In words: Inhibition of PHKG1 (unknown origin).
For data set [4], the target named is PI3-kinase p110-delta/p85-alpha (Homo sapiens, UniProt O00329). Put plainly: Inhibition of PIK3CD/PIK3R1 (unknown origin). The data set is classed as protein-complex assay.
Data set [5] addresses Protein kinase C beta type (Homo sapiens, UniProt P05771). In words: Inhibition of PRKCB1 (unknown origin).
Data set [6] has as its target Protein kinase C epsilon type (Homo sapiens, UniProt Q02156). Put plainly: Inhibition of PRKCE (unknown origin).
The target in data set [7] is cGMP-dependent protein kinase 2 (Homo sapiens, UniProt Q13237). Put plainly: Inhibition of PRKG2 (unknown origin).
In data set [8] the target is Ribosomal protein S6 kinase alpha-5 (Homo sapiens, UniProt O75582). Put plainly: Inhibition of RPS6KA5 (unknown origin).
Data set [9] has as its target Serine/threonine-protein kinase Sgk2 (Homo sapiens, UniProt Q9HBY8). In words: Inhibition of SGK2 (unknown origin).
For data set [10], the target named is Testis-specific serine/threonine-protein kinase 2 (Homo sapiens, UniProt Q96PF2). Put plainly: Inhibition of STK22B (unknown origin).
Data set [11] in a line: Cmax in female rat at 45 mg/kg, po administered as single dose via gavage. The data set is classed as ADME, organism-based. To be noted: in vivo.
The subject of data set [12] is Mus musculus. In words: Effect on circulating leukocytes in wildtype mouse assessed as percentage of CD45+/PI- cells expressing CD11c at 1200 ppm administered as rodent chow for 10 to 24 weeks (reference value: 34.7 to 54.3 %). The data set is classed as functional. To be noted: route po, time 10-24 weeks.
In data set [13] the target is T1, Macrophage colony-stimulating factor 1 receptor (Mus musculus) (UniProt P09581).
T1 sequence (whole entry): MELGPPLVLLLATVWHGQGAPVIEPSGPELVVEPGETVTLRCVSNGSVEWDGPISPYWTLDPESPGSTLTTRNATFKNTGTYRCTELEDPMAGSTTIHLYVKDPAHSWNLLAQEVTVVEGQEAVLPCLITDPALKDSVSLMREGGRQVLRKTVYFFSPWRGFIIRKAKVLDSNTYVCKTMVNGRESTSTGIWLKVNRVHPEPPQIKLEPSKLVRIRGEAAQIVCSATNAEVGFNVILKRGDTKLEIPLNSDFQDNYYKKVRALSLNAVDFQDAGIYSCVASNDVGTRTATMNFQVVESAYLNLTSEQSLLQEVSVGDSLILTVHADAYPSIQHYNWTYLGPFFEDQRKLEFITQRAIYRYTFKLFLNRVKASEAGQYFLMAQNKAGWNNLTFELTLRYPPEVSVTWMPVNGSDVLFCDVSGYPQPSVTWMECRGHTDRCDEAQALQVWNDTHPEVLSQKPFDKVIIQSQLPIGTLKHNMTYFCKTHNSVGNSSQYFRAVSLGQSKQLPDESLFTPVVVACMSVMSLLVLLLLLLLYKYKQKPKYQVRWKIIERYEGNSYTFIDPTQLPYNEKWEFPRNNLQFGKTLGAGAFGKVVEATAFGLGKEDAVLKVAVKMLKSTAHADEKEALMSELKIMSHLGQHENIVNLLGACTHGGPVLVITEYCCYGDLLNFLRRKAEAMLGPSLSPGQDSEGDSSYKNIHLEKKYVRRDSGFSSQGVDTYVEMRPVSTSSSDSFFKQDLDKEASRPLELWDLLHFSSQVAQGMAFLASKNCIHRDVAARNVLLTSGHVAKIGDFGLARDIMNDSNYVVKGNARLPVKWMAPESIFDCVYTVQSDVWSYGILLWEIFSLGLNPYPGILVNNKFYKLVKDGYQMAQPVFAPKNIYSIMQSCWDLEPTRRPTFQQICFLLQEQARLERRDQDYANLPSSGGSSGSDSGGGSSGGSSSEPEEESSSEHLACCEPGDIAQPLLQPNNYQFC
Put plainly: In vivo inhibition of CSF1R in wildtype mouse assessed as iron reactivity by measuring hemosiderin intensity of prussian blue staining in thalamus at 1200 ppm administered as rodent chow starting from 1.5 months and measured after 7 months by confocal microscopic analysis (reference value: 0.068 to 2.717 a.u.). The data set is classed as functional. To be noted: route po, time 5.5 months. The method in brief: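 Wild-type or 5xFAD mice fed PLX5622 (1200 ppm) in AIN-76A chow from 1.5 months of age, examined in 4- and 7-month-old cohorts. Brain sections stained with a Prussian blue kit per kit instructions to detect iron deposits (microbleeds).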

The test system of data set [14] is Mus musculus. In words: Antialzheimer activity in 5XFAD mouse assessed as average diameter of claudin-5 blood vessels in Thio-S negative retro spinal cortex at 1200 ppm administered as rodent chow starting from 1.5 months and measured after 4 months by immunolabeling analysis. The data set is classed as functional. The settings on record: route po, time 2.5 months, 1825 h.

Data set [15] deals with Mus musculus. In words: Effect on APP processing pathway in wildtype mouse assessed as full length APP protein signal intensity in cortex at 1200 ppm administered as rodent starting from 1.5 months and measured after 7 months (reference value: 0.124 to 27.917 %). It is filed as functional. To be noted: route po, time 5.5 months, 4015 h.
Data set [16] has as its system Mus musculus. In words: Effect on APP processing pathway in wildtype mouse assessed as PS1 protein signal intensity in cortex at 1200 ppm administered as rodent starting from 1.5 months and measured after 7 months (reference value: 78.906 to 243.681 %). The data set is classed as functional. To be noted: route po, time 5.5 months, 4015 h.
Data set [17] has as its system Mus musculus. In words: Antialzheimer activity in 5XFAD mouse assessed as ApoE immunoreactivity by measuring ApoE intensity of plaque core in cortex at 1200 ppm administered as rodent chow starting from 1.5 months and measured after 7 months by immunolabeling based confocal microscopic analysis (reference value: 13.88 to 87.23 a.u.). It is filed as functional. To be noted: route po, time 5.5 months, 4015 h.

Data set [18] can be described thus: Effect on Cx3cr1 gene expression in wild type mouse cortex at 1200 ppm administered as rodent chow starting from 1.5 months and measured after 7 months by RNA-Seq analysis (reference value: 9.334 to 12.119). The settings on record: route po, time 5.5 months, 4015 h. The data set is classed as functional.
Data set [19] is described as follows: Effect on Cx3cr1 gene expression in 5XFAD mouse hippocampus at 1200 ppm administered as rodent chow starting from 1.5 months and measured after 7 months by RNA-Seq analysis (reference value: 17.752 to 23.676 RPKM). It is filed as functional. To be noted: route po, time 5.5 months, 4015 h.
The nature of data set [20]: Effect on Spi1 gene expression in wild type mouse thalamus at 1200 ppm administered as rodent chow starting from 1.5 months and measured after 7 months by RNA-Seq analysis (reference value: 1.161 to 2.277 RPKM). It is filed as functional. To be noted: route po, time 5.5 months, 4015 h.
A short description of data set [21]: Effect on St8sia5 gene expression in wildtype mouse hippocampus assessed as percent change in Reads Per kilo base per Million mapped reads at 1200 ppm administered as rodent chow starting from 1.5 months and measured after 7 months by RNA-Seq analysis (reference value: 83.570 to 112.150 %). The data set is classed as functional. The settings on record: route po, time 5.5 months, 4015 h.

Data set [22] deals with Mus musculus. Put plainly: Antialzheimer activity in 5XFAD mouse assessed as pyroglutamte-3 immunoreactivity in thalamus at 1200 ppm administered as rodent chow for 24 weeks by immunolabeling based confocal microscopic analysis. The data set is classed as functional, organism-based. The settings on record: route po.

Death-associated protein kinase 1, sequence (P53355 whole entry, canonical isoform): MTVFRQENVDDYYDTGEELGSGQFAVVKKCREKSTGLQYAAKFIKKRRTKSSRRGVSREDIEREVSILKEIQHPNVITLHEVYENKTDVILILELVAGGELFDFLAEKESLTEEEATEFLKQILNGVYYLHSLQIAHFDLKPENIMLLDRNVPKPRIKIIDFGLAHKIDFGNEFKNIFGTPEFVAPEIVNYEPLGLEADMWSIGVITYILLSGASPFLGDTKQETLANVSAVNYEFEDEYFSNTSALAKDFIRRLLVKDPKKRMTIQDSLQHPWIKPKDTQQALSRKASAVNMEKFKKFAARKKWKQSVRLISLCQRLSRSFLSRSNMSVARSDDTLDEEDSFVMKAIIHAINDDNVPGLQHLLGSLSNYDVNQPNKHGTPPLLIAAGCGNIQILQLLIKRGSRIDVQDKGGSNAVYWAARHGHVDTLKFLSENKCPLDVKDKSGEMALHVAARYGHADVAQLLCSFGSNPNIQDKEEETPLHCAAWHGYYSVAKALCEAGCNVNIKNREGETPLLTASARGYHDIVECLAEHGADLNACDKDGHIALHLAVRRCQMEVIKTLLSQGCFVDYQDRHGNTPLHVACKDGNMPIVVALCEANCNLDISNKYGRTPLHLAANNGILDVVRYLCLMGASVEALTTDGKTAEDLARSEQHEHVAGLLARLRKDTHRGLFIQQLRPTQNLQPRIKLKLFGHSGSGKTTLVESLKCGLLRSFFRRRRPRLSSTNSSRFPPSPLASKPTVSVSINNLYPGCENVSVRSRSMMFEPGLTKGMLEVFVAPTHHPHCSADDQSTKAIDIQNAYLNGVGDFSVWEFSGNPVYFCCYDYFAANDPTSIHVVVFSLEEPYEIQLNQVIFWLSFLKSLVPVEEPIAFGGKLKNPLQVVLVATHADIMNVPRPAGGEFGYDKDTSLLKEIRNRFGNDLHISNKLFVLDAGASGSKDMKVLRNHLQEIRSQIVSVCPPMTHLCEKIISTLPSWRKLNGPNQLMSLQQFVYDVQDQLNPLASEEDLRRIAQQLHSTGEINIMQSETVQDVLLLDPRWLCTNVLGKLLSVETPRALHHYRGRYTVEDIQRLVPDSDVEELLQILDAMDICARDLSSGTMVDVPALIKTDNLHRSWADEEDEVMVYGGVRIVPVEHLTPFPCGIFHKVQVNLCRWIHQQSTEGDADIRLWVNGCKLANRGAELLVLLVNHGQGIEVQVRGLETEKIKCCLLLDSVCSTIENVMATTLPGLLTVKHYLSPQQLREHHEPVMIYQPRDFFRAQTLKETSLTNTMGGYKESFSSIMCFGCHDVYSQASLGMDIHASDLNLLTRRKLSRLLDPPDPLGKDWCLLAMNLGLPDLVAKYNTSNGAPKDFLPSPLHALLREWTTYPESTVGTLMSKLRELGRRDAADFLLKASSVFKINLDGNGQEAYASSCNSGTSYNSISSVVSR
Testis-specific serine/threonine-protein kinase 2, sequence (Q96PF2 whole entry): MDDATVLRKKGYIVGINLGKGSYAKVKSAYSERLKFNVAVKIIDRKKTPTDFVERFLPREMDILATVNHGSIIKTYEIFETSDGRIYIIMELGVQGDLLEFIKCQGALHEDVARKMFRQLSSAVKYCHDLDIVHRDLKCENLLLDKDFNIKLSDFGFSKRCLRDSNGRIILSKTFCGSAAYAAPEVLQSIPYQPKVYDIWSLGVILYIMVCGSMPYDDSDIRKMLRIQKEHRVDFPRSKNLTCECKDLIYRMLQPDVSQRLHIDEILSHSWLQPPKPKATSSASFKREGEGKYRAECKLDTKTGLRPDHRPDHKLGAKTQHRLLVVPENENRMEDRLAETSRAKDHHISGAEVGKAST
Protein kinase C epsilon type, sequence (Q02156 whole entry): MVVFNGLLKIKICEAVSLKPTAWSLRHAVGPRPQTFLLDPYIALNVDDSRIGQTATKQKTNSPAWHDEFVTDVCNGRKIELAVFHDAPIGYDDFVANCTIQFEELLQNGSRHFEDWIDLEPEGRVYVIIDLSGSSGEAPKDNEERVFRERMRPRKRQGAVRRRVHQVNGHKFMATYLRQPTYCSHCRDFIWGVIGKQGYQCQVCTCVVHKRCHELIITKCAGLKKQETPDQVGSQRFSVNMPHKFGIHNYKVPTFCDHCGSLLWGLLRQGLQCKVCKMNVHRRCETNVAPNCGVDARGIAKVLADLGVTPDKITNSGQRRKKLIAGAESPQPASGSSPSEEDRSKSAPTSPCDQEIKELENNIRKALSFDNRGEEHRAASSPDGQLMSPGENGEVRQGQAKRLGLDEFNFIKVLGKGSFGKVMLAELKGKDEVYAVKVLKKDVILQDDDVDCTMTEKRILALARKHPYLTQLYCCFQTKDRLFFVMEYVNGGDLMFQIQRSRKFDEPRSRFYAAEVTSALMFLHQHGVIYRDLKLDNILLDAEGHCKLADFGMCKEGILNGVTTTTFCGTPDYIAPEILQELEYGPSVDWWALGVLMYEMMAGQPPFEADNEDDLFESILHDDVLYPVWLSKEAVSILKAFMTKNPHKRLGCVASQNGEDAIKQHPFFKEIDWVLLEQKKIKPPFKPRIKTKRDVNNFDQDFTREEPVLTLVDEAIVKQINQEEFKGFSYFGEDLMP
Ribosomal protein S6 kinase alpha-5, sequence (O75582 whole entry): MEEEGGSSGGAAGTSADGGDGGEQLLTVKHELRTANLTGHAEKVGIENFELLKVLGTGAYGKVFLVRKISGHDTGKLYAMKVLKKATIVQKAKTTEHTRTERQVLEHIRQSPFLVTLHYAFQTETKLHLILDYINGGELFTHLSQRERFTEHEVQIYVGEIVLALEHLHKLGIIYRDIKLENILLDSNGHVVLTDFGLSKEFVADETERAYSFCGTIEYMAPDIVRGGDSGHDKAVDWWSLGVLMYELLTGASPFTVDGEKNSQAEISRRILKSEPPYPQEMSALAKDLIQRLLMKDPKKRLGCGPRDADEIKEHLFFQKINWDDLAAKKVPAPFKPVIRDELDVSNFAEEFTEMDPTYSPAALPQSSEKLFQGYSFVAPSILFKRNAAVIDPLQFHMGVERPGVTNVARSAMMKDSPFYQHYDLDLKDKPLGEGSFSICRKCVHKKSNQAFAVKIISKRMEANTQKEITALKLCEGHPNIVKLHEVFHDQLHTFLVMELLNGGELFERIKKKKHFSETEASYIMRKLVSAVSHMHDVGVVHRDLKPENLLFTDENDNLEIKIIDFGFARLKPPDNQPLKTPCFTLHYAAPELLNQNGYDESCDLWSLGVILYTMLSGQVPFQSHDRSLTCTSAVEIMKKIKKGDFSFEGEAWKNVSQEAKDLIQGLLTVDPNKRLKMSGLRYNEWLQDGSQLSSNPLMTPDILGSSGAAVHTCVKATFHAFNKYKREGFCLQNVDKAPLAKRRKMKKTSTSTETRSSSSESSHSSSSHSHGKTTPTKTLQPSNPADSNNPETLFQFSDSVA
PI3-kinase p110-delta/p85-alpha, sequence (P27986 whole entry): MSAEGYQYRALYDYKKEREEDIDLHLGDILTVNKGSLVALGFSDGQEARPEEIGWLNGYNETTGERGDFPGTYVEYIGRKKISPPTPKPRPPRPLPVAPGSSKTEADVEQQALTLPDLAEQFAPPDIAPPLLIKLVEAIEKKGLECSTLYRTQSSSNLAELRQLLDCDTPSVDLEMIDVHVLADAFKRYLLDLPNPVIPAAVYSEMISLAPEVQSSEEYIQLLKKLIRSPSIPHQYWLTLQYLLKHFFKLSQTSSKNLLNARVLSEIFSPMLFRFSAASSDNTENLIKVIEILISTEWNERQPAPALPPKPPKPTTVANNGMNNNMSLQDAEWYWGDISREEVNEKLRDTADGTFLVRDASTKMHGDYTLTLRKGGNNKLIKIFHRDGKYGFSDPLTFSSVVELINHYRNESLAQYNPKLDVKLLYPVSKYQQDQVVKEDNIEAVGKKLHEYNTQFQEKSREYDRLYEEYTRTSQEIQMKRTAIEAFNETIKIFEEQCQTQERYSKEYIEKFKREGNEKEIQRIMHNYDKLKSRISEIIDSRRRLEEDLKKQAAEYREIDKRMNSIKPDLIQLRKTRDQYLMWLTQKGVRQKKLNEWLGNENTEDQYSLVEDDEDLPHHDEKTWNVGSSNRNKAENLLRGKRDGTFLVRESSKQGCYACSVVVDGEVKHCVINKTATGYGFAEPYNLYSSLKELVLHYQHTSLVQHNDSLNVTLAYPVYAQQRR
PI3-kinase p110-delta/p85-alpha, sequence (O00329 whole entry): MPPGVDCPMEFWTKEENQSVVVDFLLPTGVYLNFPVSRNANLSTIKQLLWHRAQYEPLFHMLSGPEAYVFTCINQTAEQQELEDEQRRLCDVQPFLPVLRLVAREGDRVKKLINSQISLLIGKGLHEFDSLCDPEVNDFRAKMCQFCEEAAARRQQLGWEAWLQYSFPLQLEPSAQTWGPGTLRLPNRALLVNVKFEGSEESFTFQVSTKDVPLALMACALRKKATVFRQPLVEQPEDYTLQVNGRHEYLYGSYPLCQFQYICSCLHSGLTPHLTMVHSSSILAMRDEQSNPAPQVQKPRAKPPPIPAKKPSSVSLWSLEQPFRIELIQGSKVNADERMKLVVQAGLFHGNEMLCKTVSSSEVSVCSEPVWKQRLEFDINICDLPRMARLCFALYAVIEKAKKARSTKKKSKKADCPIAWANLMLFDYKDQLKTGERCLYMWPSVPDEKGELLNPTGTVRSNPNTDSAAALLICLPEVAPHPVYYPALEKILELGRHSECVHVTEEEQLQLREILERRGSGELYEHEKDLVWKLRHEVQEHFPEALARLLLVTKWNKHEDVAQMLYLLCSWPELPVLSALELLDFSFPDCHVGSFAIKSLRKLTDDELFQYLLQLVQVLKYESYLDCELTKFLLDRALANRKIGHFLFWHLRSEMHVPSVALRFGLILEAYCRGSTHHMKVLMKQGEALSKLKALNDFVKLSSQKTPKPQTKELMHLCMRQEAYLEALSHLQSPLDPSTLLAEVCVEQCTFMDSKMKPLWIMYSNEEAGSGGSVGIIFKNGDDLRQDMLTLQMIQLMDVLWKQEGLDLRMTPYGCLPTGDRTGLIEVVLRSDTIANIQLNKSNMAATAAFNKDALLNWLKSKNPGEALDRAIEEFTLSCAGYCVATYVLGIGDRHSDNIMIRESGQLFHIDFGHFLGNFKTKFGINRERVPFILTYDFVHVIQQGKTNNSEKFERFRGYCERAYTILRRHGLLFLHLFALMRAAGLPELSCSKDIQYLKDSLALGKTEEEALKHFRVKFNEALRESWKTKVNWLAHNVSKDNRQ

As to `COc1ncc(F)cc1CNc1ccc(Cc2c[nH]c3ncc(C)cc23)c(F)n1` [PLX-5622], the IC50 in data set [1], in [2], in data set [3], in data set [4], in data set [5] and in data set [6] was over 1 µM throughout. In addition, the IC50 in [7], in data set [8], in data set [9] and in data set [10] was over 1 µM in each case. In addition, in data set [11], the highest level (Cmax) was 15600 ng/mL. For the same molecule, the Activity in [12] came out at 31.4%; in data set [14], 1.786 um; in data set [15], 0.823%; in data set [16], 99.34%; in [18] it was 0 RPKM; in [19] it was 1.607 RPKM. The Activity is reported as 0 RPKM in data set [20] and 65.471% in [21]. Moreover, the Flu intensity in data set [13] worked out at 0.086 a.u; in data set [17] it was 4.57 a.u. Further, the result in data set [22] was Active.
